Screening data from PubChem BioAssay.
Cl transport mod – KCC2 cotransporter modulators, thallium flux, primary screen, cell-based, HEK293 KCC2, FluoZin-2 fluorescence, MLSMR | Solute carrier family 12 member 5 (Homo sapiens), Q9H2X9 | KCC2 cells, thallium flux FluoZin-2 fluorescence | B-score of Tl+ flux slope (higher = more flux/activation; lower = inhibition) at 10 µM | actives 2.2% (n = 190,000) | AID 1456, 2008;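 active = thallium flux slope and its plate-corrected score both differing from the plate sample mean at a set confidence after two filtering rounds, in either direction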;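 note: slope of fluorescence scaled to starting intensity during 10 to 20 s after thallium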
Lmaj promast – Leishmania major promastigote growth inhibition, primary screen | inhibition, % at 10 µM | AID 1063, 2008 | Leishmania major promastigotes, resazurin fluorescence viability | actives 9% (n = 200,000); in the data active = inhibition above about 50%;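 note: promastigotes grown with compound for 44 hours at 28 °C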
WT yeast gro inh – growth inhibition of WT strain, primary screen, mitochondrial fusion inhibitor project, WT and mutant strains, chemical genetic; mitochondrial fusion phenotypic screen; inhibition, % at 10 µM; actives 2.1% (n = 190,000); in the data active = inhibition above about 58%; tested in S. cerevisiae
ROMK primary – ROMK potassium channel modulators, primary screen, cell-based, thallium flux, MLSMR library. ATP-sensitive inward rectifier potassium channel 1 (Homo sapiens), P48048. Tet-inducible ROMK, thallium flux fluorescence; actives lie on both sides. B-score at 10 µM. actives 2% (n = 130,000);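 active = signal ratio slope over the read window, or its plate-corrected B-score, at least 3 SD from the plate mean, either direction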;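 note: B-score of the F/F0 ratio slope over 7 to 12 s after thallium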
Diaph act CS – compounds boosting diaphorase resazurin reduction – biochemical, uHTS, resorufin fluorescence, counter-screen for diaphorase-coupled primary assays, primary screen | Diaphorase/resazurin coupled assay, 16 min; active compounds read high; 1 = vehicle wells, 0 = NADH-free wells | AID 1229, 2008 | actives 0.005% (n = 190,000) | activation factor at 20 µM;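 active = diaphorase activity raised at least twofold by the compound at 20 µM; inactive = activation factor below 2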
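Test system: Clostridium kluyveri diaphorase, purified enzyme; input: enzyme 0.07 U/mL final; buffer or medium: 50 mM HEPES pH 7.4 with 4.542 mM MgCl2, 0.005% Tween 20; also added: 0.114 mM NADH and 0.1 mM resazurin, final amounts; schedule: 16 min enzyme reaction, ambient temperature; technique: fluorescence of resorufin, 544 nm excitation, 590 nm emission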
Diaphorase inh – diaphorase inhibitors and chemical oxidizers, primary screen, counter-screen for diaphorase-coupled primary assays, biochemical, uHTS, resorufin fluorescence; diaphorase resazurin-to-resorufin fluorescence, NADH, 16 min; bacterial (C. kluyveri) enzyme, not human; inhibition, % at 20 µM; actives 0.69% (n = 190,000); AID 1217, 2008;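 active = primary screen inhibition at 20 µM above a set limit, cut at about 50% in these data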
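Test system: diaphorase enzyme from Clostridium kluyveri; amount: diaphorase at 0.14 U/mL in enzyme working solution; detection: fluorescence of resorufin formed from resazurin, Ex 544/Em 590 nm; times: reaction incubation of 16 min at room temperature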
ROMK retest – ROMK channel modulator hit retest, confirmation, cell-based, thallium flux, duplicate, resupplied hits; normalized thallium flux (F/F0 slope) at 10 µM; actives 54% (n = 3,000); shares compounds with ROMK primary; AID 1917, 2009; fluorescence ratio; active compounds read low;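 active = Flux at 10 µM at least 3 SD below or above vehicle control mean in one or both replicates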
Hits are given with their value; n = inactive; u = inconclusive; x = no result given. In the library only some 12% were active in any assay of this set; here they are far more common.

SMILES | Cl transport mod | Lmaj promast | WT yeast gro inh | ROMK primary | Diaph act CS | Diaphorase inh | ROMK retest
Cc1ccc(Cl)c2c1=NC(=O)C=2c1[nH]c(=S)[nH]c1O | n | n | n | -2.4 | n | n | 0.054
COc1ccc(CNC(=O)[C@H](C)NC(=O)C2CCN(S(=O)(=O)c3ccc(C)cc3)CC2)cc1 | x | n | n | n | n | n | n
O=C(Nc1c(Cl)cc(Cl)cc1-c1nc2ccccc2s1)c1ccc(Br)o1 | n | n | n | n | n | n | x
CC(C)Cc1nnc(NS(=O)(=O)c2ccc(Cl)cc2)s1 | n | n | n | x | n | n | x
Cc1cccc(N2CCN(C(=O)CC(NC(=O)c3ccccc3Cl)c3ccccc3)CC2)c1C (stereo not given) | n | 95 | n | -4.7 | n | n | 0.054
Cn1cc(/C=C2\SC(=S)N(NC(=O)c3ccccc3)C2=O)c2ccccc21 | n | n | n | -3.01 | n | n | 0.0579
C=CCn1c(CCC(O)COCCC)n[nH]c1=S (stereo not given) | x | n | n | x | n | n | x
CC(C)(C)n1nnnc1C(c1ccncc1)N1CCN(C2CCCCC2)CC1 (stereo not given) | n | n | n | x | n | n | x
CCc1ccc(NC(=S)Nc2cccc(OC)c2)cc1 | n | n | n | n | n | n | x
CCOc1ccccc1C1C(C#N)=C(N)Oc2cc(N)ccc21 (stereo not given) | n | n | n | -4.2 | n | n | 0.053
Cc1ccc2c(c1)C(=O)CC(O)(C(F)F)O2 (stereo not given) | n | x | x | x | x | x | n
COc1ccc(/C=N/NC(=O)c2csc(-n3nc(C)cc3C(F)(F)F)n2)cc1 | n | n | n | x | n | n | n
Cc1cccc(OCc2n[nH]c(=S)o2)c1 | n | n | n | n | n | n | x
C=CCSc1nnc(-c2sc(-c3ccccc3)nc2C)n1C | x | n | n | x | n | n | x
COc1cc2c(cc1OC)CN(c1nc(-c3cccnc3)nc3ccccc13)CC2 | n | n | n | n | n | n | n
CCn1c(NC(=O)C2CCCCC2)nc2ccccc21 | n | n | n | x | n | n | x
O=C(c1cc([N+](=O)[O-])ccc1Cl)N1CCN(Cc2ccc3c(c2)OCO3)CC1 | n | n | n | n | n | n | x
CSc1ccc(C2c3[nH]c4ccccc4c3CCN2C(=O)c2cc(C)n(C)n2)cc1 (stereo not given) | n | n | n | n | n | n | x
CN(C)c1ccc(C(O)P(=O)(OC2CCCCC2)OC2CCCCC2)cc1 (stereo not given) | n | x | x | x | x | x | x
CC(=O)c1ccc(N2CCN(C(=O)c3cc4c(-c5ccccc5F)nn(C)c4s3)CC2)cc1 | x | n | n | x | n | n | 0.0617
Cc1c(C(=O)Nc2ccncc2)oc2ccccc12 | n | n | n | x | n | n | n
CCOC(=O)Nc1nc(-c2ccccc2)c(C(=O)c2ccc(Cl)cc2)s1 | n | n | 58.9 | 3.16 | n | n | n
Cc1cccc(-c2nc(CN3CCCC(C(=O)NC4CCCCCC4)C3)c(C)o2)c1 (stereo not given) | x | n | n | -3.52 | n | n | 0.0624
CC(C)N(C(=O)COC(=O)c1cccc(C(=O)OCC(=O)N(C(C)C)C(C)C)n1)C(C)C | n | n | n | n | n | n | x
O=c1[nH]c2cc3c(cc2cc1C(c1nnnn1CC1CCCO1)N1CCCCCC1)OCCO3 (stereo not given) | x | n | n | n | n | n | x
SMILES | Cl transport mod | Lmaj promast | WT yeast gro inh | ROMK primary | Diaph act CS | Diaphorase inh | ROMK retest
O=C1N/C(=C\c2ccc(O)cc2)C(O)=C1C=NCc1ccccc1 | n | n | n | 2.13 | n | n | n
O=C1c2ccccc2C(=O)N1CCCn1c(=O)oc2ccccc21 | n | n | n | 0.786 | n | n | n
NC(=O)c1ccccc1NC(=O)CCc1ccccc1 | n | n | n | x | n | n | n
CC(=O)c1c(C)nc(-c2cccc([N+](=O)[O-])c2)n1O | n | n | n | -4.71 | n | n | 0.0631
ClC1(Cl)CC1CSc1nc2ccccc2[nH]1 (stereo not given) | n | n | n | -4.25 | n | n | n
Cc1c(NC(=S)NC(=O)c2ccc(-c3ccc(Cl)cc3)o2)cccc1C(=O)O | n | n | n | 3.5 | n | n | n
CCCCCCCCCCCC(=O)NC(Cc1ccc(OC)c([N+](=O)[O-])c1)C(=O)O (stereo not given) | n | x | x | 4.5 | x | x | u
O=C(COc1ccccc1)Nc1nccs1 | x | n | n | 2.96 | n | n | n
O=C1Cn2c(nc3ccccc32)N1c1cccc(C(F)(F)F)c1 | n | n | n | n | n | n | x
Cc1ccccc1NC(=S)NC(C)C(c1cccs1)N1CCOCC1 (stereo not given) | n | n | n | n | n | n | x
NC(=S)N/N=C/c1ccccc1O | n | x | x | x | x | x | x
N=c1n(CCN2CCCCC2)c2ccccc2n1CC(O)c1ccc(Cl)c(Cl)c1 (stereo not given) | n | 100.4 | n | -4.54 | n | n | 0.0461
CCC1=NN2C(=N)/C(=C/c3c(C)nn(-c4ccccc4)c3Cl)C(=O)N=C2S1 | n | n | n | -3.1 | n | n | 0.047
O=Cc1ccc(-c2cccc([N+](=O)[O-])c2)o1 | n | x | x | x | x | x | 0.1
CCOc1ccccc1/C=N/NC(=O)CNC(=O)c1cccs1 | n | n | n | -2.11 | n | n | n
CCC(c1nnnn1Cc1ccc(F)cc1)N1CCN(C2CCCCC2)CC1 (stereo not given) | x | n | n | -3.03 | n | n | u
N#C/C(=C\c1cccs1)C(=O)Nc1ccccn1 | n | x | x | x | x | x | x
O=C(/C=C\c1ccco1)Oc1cccc2cccnc12 | n | 97 | n | -22 | n | n | n
Cc1ccc(C)c(S(=O)(=O)Nc2ccc(C(=O)NCCc3ccccn3)cc2)c1 | n | n | n | n | n | n | x
S=c1[nH]nc(-c2ccncc2)n1/N=C/c1cccc2ccccc12 | n | n | n | n | n | n | x
O=[N+]([O-])c1cc(Cl)ccc1Sc1cccc2cccnc12 | n | n | n | n | n | n | x
O=C(c1ccc(CNc2c(N3CCCC3)c(=O)c2=O)cc1)N1CCN(C2CCCCC2)CC1 | n | n | n | 3.74 | n | n | n
CCOC(=O)c1nnc2c(Br)c(-c3ccccc3)nn2c1C | x | n | n | x | n | n | x
COc1ccc(CC2(CO)CCN(Cc3ccc(NC(C)=O)cc3)CC2)cc1 | n | n | n | n | n | n | x
